Rad51 HR inh = Rad51 (human) homologous recombination inhibition | inhibition, % at 10 µM | Q06609 | hRad51 DNA strand exchange, fluorescence dequenching | 200,000 compounds, 0.085% hits;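 active means inhibition above 40% at the single screening dose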;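 further: 0% = DMSO control wells and 100% = blanks with heterologous ssDNA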
Target sequence (Q06609 whole entry, looked up): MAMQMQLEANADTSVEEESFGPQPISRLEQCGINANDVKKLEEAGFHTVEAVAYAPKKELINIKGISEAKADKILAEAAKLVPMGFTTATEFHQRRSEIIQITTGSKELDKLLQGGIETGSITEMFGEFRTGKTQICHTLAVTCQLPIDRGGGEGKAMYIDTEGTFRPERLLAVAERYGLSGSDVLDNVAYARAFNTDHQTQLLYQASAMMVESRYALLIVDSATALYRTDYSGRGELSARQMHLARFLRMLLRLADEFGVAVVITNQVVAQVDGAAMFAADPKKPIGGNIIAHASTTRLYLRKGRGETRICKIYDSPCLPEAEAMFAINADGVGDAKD
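Material: Human Rad51 nucleoprotein filaments preassembled on unlabelled ssDNA | Also added: Labelled 47-mer dsDNA for strand exchange | Dosing: Single dose, 10 µM final compound | Schedule: 30-min compound preincubation and 15-min exchange, both room temperature | Technique: Fluorescence dequenching at 485/520 nm | Measure: Percent inhibition relative to plate controls and blanks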
CHOP inhibitor = CHOP inhibition in unfolded protein response | CHO-K1 CHOP-promoter luciferase, tunicamycin-induced, 15-18 h | inhibition, % at 10 µM | 220,000 compounds, 3.8% hits;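 active means compounds that reduced the stress-induced luciferase reporter signal by more than about 70% of percent inhibition, limit read from the data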;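 further: 0% = tunicamycin plus vehicle and 100% = wells without tunicamycin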
Wee1 degr inh = inhibitors of human Wee1 degradation. P30291. HeLa Luc-Wee1K328M stability, luciferase luminescence; 100% = proteasome inhibitor MG132 effect. reporter increase, % at 5 µM. 220,000 compounds, 1.2% hits. AID 1321;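 active means activation above the mean of all tested compounds plus 3 SD, set per screening run, cut at about 8.8% in these data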;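 further: cells exposed to compound for 20 h before luminescence read; 0% = DMSO alone and 100% = MG132 at 30 µM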
Arbovirus anti = arbovirus infection inhibition | arbovirus infection cell-based antiviral screen | inhibition, % at 10 µM | 200,000 compounds, 0.37% hits | AID 1251; in the data active means inhibition above about 30%
PKD1 inh = inhibitors of human PKD1 kinase | Q15139 | PKD1 kinase fluorescence polarization assay | inhibition, % (concentration not given with the values) | 200,000 compounds, 0.056% hits | AID 797
L major viab = inhibitors of Leishmania major promastigote growth. inhibition, % at 10 µM. Leishmania major promastigotes, resazurin fluorescence viability. 200,000 compounds, 9% hits;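 further: promastigotes grown with compound for 44 hours at 28 °C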
* marks the source's active call; other numbers are inactive results; x = not tested or not shown. This is a sample that favours compounds with a hit; in the whole collection about 12% have one here. Unless noted, no stated cut-off is given here; in the data, active means inhibition above about 50%; inactive means the rest.

SMILES	Rad51 HR inh	CHOP inhibitor	Wee1 degr inh	Arbovirus anti	PKD1 inh	L major viab
O=C(O)c1ccc(NC(=O)C2(c3ccccc3)CCCC2)cc1	-1	10	2	x	x	x
COc1ccccc1N(C)S(=O)(=O)c1ccc(C(=O)NC(C)c2ccccc2)cc1 (configuration not stated)	x	13	2	x	x	x
CSc1ccccc1NC(=O)C(=O)c1c[nH]c2ccccc12	x	19	2	-3	4	5
CSC(=S)N/N=C(\C)c1ccccc1	18	-122	-4	-4	-5	100*
COc1ccc(/C=C/c2nc3ccccc3n2C)cc1	26	81*	-5	-16	-6	85*
Fc1ccc(C2=Nn3c(nnc3-c3n[nH]c4c3CCC4)SC2)cc1	7	-15	0	-17	-5	51*
COc1cccc(CNc2ccc(S(N)(=O)=O)cc2)c1OCc1ccccc1F	-2	7	0	9	-8	65*
COc1cccc(CNC(=O)CCSCc2ccccc2F)c1	-4	2	-1	2	11	-13
O=C(NCCc1c[nH]c2ccccc12)c1cc2sccc2n1Cc1ccccc1	-1	65	1	15	-3	100*
CNC(=O)c1ccc(-c2ccc(F)cc2)s1	5	-21	2	-3	-3	-4
CC(C)C(=O)NC(=S)Nc1c(Cl)ccc2nsnc12	x	10	-4	x	x	x
Cc1nc2ccccc2n1CCc1nc2c3ccccc3nc(SCC#N)n2n1	x	-26	3	-8	-5	-6
CCOC(=O)c1[nH]c(COC(=O)C2CC(=O)N(Cc3ccccc3)C2)c(C(=O)OCC)c1C (configuration not stated)	-1	28	2	-3	-10	-3
Cc1ccc(NC(=O)COC(=O)c2cccc3c(=O)c(C)c(-c4ccccc4)oc23)cc1	1	8	1	9	-7	66*
O=C1C2CCCN2C(=O)N1CCN1CCN(c2ccccc2)CC1 (configuration not stated)	1	2	0	0	-1	61*
CC(=O)Nc1nc2ccccc2n1CCN1CCOCC1	2	15	-3	-1	-4	-10
CCn1c(CNC(=O)c2ccccc2)nc2ccccc21	5	x	3	x	-6	-1
CCCCOc1ccc(/C=C/C(=O)OCC(=O)NC(=O)NCC(C)C)cc1OCC	-7	72*	-1	8	3	-4
O=C(CNC(=O)c1ccncc1)N/N=C/c1ccccc1[N+](=O)[O-]	11	9	0	2	-7	18
CCCC(=O)NC(c1ccccc1OC)c1ccc2cccnc2c1O (configuration not stated)	-9	62	-4	-29	0	100*
Cc1nn(-c2cc(N3CCNCC3)ccc2[N+](=O)[O-])c(=O)c2ccccc12	-4	-17	-1	-1	-10	67*
O=C(Nc1ccc2c(c1)OCCO2)c1cc(-c2ccccc2)nc2ccccc12	6	43	-1	-4	0	9
CCCc1nc2ccc(NC(=O)NCCC(=O)OCC)cc2c(=O)n1Cc1cccc(Cl)c1	8	54	17*	4	-2	2
Cn1c(-c2ccccc2)c(/C=N/NC(=O)c2cccnc2)c2ccccc21	3	48	0	-6	1	62*
c1ccc(-c2ccc(-c3cnc4n3CCCCC4)cc2)cc1	4	69	-1	-24	0	99*
SMILES	Rad51 HR inh	CHOP inhibitor	Wee1 degr inh	Arbovirus anti	PKD1 inh	L major viab
Nc1c(Cl)ncnc1NCCc1ccc(O)cc1	-5	33	5	x	x	x
COc1ccc(N=N/C(=C\O)C(=O)c2cccs2)cc1	-1	72*	-2	4	-9	69*
Cc1cc(-c2ccccc2)nc(N2CCC(C(=O)NCC3CCCCC3)CC2)n1	x	x	-1	x	-11	0
CN(C)CC/C=C1/c2cc(F)ccc2CSc2ccc(F)cc21	4	14	1	-26	1	99*
O=Cc1ccc(OC(=O)c2cc(Cl)nc3ccccc23)cc1	7	85*	-4	4	-10	-8
CC1(C)Cc2ccccc2C(/C(=N\Nc2cccc(Cl)c2)C(N)=O)=N1	3	87*	1	-35	-6	98*
C[N+]1(C)CCCC(OC(=O)C(O)(c2ccccc2)c2ccccc2)C1 (configuration not stated)	2	x	x	x	x	x
